Measurements: PMC2849726 (Journal of medicinal chemistry, 2010)
In brackets after ≈: the same amount, converted by molar mass. Entries after “also recorded” stand apart in the source; their conditions may differ.

How the values were obtained:
[1] = test system: ER+ and HER2++ breast cancer cells; conditions: more selective than TAM; cited from earlier work
[2] = biological target: CK2α1 (Homo sapiens, UniProt P68400); assay: Kinases inhibition assay, CK2α1; assay type: biochemical; conditions: preliminary, Table 3 in supporting information
[3] = test system: MDA-MB-231 xenograft; assay: Antitumor activity in vivo, MDA-MB-231 xenograft; set-up: species or system SCID mice; conditions: 10 mg/kg i.p. qod to end
Summary of the method: (§1)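 Human tumour cells were grown in RPMI 1640 with 10% heat-inactivated FBS, 2 mM glutamine and antibiotics, harvested in log phase and resuspended in PBS at 5 × 10^7 cells/mL. 1 × 10^7 cells were given s.c. in the right flank. Test compound was dosed i.p. at 10 mg/kg qod to end in 4% benzyl alcohol/6% cremophor/90% D5W. Controls were vehicle i.p. qod and paclitaxel 20 mg/kg i.p. q4d × 5. Caliper tumour volume = w²×l/2. %TGD was calculated from mean time to endpoint, with logrank P ≤ 0.05. At least five animals per group.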

[4] = test system: ZR-75-1 xenograft; assay: Antitumor activity in vivo, ZR-75-1 xenograft; set-up: species or system SCID mice; conditions: 10 mg/kg i.p. qod to end
Summary of the method: as §1

[5] = biological target: AKT1 (Homo sapiens, UniProt P31749); assay: Kinases inhibition assay, AKT1; assay type: biochemical; conditions: preliminary, Table 3 in supporting information
[6] = test system: mammary gland side branching; assay: Preliminary in vivo evaluation, mammary gland side branching; conditions: BRCA1/p53 and wild-type mice, unpublished data
[7] = test system: PC-3 xenograft; assay: Antitumor activity in vivo, PC-3 xenograft; set-up: species or system SCID mice; conditions: 10 mg/kg i.p. qod to end
Summary of the method: as §1

[8] = test system: human breast cancer cell lines; assay: Cell line panel; assay type: cell-based; conditions: total 29 cell lines, unpublished data
[9] = test system: SK-BR-3 (estrogen receptor negative, HER2 over-expressing luminal-like breast cancer); conditions: cited from earlier work
[10] = biological target: ABL (Homo sapiens, UniProt P00519); assay: Kinases inhibition assay, ABL; assay type: biochemical; conditions: preliminary, Table 3 in supporting information
[11] = test system: MCF-7 (estrogen receptor positive luminal-like breast cancer); conditions: cited from earlier work
[12] = test system: ZR-75-1 (estrogen receptor positive, HER2 over-expressing luminal-like breast cancer); assay: Cell growth inhibition assay; assay type: cell-based, human; conditions: for IC50: Homo sapiens, ZR-75-1, read-out: IC50 against the ZR-75-1 cell lines
Summary of the method: (§2)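 Cells were grown in RPMI-1640 with 10% FBS and antibiotics at 37 °C in 5% CO2. Freshly trypsinized cells were seeded and test compound added from DMSO-diluted stock, then incubated 72 h after attachment. Cells were fixed with 10% TCA and stained 10 min with 0.4% SRB in 1% HOAc. Bound dye was dissolved in 10 mM trizma base and A515 read. ED50 is the concentration giving 50% reduction in net protein increase versus control, averaged over at least three independent determinations.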

[13] = test system: SK-BR-3 (estrogen receptor negative, HER2 over-expressing luminal-like breast cancer); assay: Cell growth inhibition assay; assay type: cell-based, human
Summary of the method: as §2

[14] = test system: MCF-7 (estrogen receptor positive luminal-like breast cancer); assay: Cell growth inhibition assay; assay type: cell-based, human
Summary of the method: as §2

Chain of CK2α1 (P68400 whole entry): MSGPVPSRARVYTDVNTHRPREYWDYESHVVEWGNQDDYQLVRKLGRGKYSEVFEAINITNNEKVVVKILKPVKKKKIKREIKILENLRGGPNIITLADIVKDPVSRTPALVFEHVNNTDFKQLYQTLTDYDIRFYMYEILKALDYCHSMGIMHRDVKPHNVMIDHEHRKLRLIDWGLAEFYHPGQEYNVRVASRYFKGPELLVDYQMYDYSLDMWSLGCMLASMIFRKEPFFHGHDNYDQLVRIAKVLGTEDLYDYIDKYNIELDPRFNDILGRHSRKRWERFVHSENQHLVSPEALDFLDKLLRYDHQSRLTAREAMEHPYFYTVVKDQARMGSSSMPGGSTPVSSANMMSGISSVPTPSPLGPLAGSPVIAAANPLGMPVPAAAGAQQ
Chain of ABL (P00519 whole entry, species assumed): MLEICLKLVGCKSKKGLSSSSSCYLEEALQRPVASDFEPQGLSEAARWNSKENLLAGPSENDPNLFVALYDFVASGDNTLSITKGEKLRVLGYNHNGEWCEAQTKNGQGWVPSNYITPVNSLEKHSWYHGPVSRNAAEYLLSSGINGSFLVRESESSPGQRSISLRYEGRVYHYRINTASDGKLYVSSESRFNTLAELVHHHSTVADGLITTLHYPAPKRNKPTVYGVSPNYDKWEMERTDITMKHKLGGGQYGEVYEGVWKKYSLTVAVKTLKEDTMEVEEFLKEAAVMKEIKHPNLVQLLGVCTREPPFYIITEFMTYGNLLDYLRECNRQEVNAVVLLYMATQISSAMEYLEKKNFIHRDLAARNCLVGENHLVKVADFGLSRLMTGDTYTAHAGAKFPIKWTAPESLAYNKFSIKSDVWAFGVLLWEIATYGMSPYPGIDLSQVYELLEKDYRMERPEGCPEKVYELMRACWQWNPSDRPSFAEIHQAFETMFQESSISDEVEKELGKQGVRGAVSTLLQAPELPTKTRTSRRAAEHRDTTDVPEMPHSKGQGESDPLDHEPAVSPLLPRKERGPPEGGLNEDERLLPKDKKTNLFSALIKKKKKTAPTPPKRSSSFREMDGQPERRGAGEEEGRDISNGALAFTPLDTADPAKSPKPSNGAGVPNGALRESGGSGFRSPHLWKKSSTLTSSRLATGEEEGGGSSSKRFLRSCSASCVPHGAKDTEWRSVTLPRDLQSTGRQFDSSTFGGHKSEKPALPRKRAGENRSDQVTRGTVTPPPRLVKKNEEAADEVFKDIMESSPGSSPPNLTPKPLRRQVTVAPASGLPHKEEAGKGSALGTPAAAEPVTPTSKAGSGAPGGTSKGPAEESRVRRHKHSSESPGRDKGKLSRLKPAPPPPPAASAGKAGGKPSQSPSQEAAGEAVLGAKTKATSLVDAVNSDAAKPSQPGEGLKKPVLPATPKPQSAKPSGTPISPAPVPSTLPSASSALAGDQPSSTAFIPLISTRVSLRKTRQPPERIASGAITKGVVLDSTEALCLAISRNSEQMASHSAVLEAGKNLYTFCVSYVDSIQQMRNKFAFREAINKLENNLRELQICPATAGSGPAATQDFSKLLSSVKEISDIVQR
Chain of AKT1 (P31749 whole entry, species assumed): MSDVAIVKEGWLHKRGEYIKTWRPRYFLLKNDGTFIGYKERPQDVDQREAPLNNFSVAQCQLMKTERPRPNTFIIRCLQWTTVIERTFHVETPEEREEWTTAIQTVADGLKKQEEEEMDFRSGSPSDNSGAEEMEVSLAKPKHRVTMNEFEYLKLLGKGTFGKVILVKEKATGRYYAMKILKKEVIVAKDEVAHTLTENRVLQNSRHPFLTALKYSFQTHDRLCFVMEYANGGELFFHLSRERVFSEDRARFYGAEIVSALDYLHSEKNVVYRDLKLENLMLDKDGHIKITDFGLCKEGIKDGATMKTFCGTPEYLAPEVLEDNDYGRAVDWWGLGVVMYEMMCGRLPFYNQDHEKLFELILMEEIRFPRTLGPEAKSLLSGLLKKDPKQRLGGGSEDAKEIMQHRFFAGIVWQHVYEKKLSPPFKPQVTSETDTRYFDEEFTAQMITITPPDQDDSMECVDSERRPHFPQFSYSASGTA

Cc1cccc2c1ccc1c3occ(C)c3c(=O)oc21 [Compound 1, Neo-tanshinlactone]
selectivity relative to TAM [1]: 20 fold

CCc1cccc2c1ccc1c3occ(C)c3c(=O)oc21 [Compound 2]
suppression of CK2α1 (in words) [2]: significantly suppressed
effect on MDA-MB-231 xenograft (in words) [3]: no effect
ZR-75-1 tumor xenograft growth (in words) [4]: potent activity; also recorded: significant reduction in growth
suppression of AKT1 (in words) [5]: significantly suppressed
mammary gland side branching (in words) [6]: dramatically reduced
effect on PC-3 xenograft (in words) [7]: no effect
share of human breast cancer cell lines against which effective [8]: approximately 40%
activity relative to 1 against SK-BR-3 [9]: about twice as active
suppression of ABL (in words) [10]: significantly suppressed
activity relative to 1 against MCF-7 [11]: about twice as active

Cc1coc2c1c(=O)oc1c3cccc(C(C)C)c3ccc21 [Compound 19, 6-Isopropyl-1-methyl-11H-benzo[h]furo[3,2-c]chromen-11-one]
ZR-75-1/SK-BR-3 selectivity ratio [12]: tenfold
IC50 [12]: 0.3 µg/mL (≈ 1.03 µM)

CCCc1cccc2c1ccc1c3occ(C)c3c(=O)oc21 [Compound 20, 1-Methyl-6-propyl-11H-benzo[h]furo[3,2-c]chromen-11-one]
ZR-75-1/SK-BR-3 selectivity ratio [12]: threefold
IC50 [12]: 0.2 µg/mL (≈ 0.684 µM)
SK-BR-3/MCF-7 selectivity ratio [13]: approximately 12 fold

COc1cccc2c1ccc1c3occ(C)c3c(=O)oc21 [Compound 21, 6-Methoxy-1-methyl-11H-benzo[h]furo[3,2-c]chromen-11-one]
ZR-75-1/MCF-7 selectivity ratio ([12]; more active against ZR-75-1 than MCF-7): 23 fold

Cc1coc2c1c(=O)oc1c3cccc(C(C)Br)c3ccc21 (stereo not drawn) [Compound 24, 6-(1-Bromoethyl)-1-methyl-11H-benzo[h]furo[3,2-c]chromen-11-one]
potency relative to 1 against ZR-75-1 [12]: two- to three-fold more potent than 1
potency relative to 1 against SK-BR-3 [13]: two- to three-fold more potent than 1

CCc1cccc2c1ccc1c3oc(C)cc3c(=O)oc21 [Compound 51, 6-Ethyl-2-methyl-11H-benzo[h]furo[3,2-c]chromen-11-one]
activity against MCF-7 (in words) [14]: completely inactive

Cc1ccc2c(=O)oc3c4ccccc4ccc3c2c1 [Compound 58, 9-Methyl-6H-dibenzo[c,h]chromen-6-one]
anti-breast cancer activity (in words) ([13]; only SK-BR-3 tested): inactive
